This is an account of results in ChEMBL document CHEMBL1157616, “Identification of 2-anilino-9-methoxy-5,7-dihydro-6H-pyrimido[5,4-d][1]benzazepin-6-ones as dual PLK1/VEGF-R2 kinase inhibitor chemotypes by structure-based lead generation” (J Med Chem, 2010).

Active and inactive are the calls of the source.

In assay [1] the target is T1, Vascular endothelial growth factor receptor 2 (Homo sapiens, UniProt P35968). In words: Inhibition of VEGFR2 assessed as [33Pi] incorporation by microplate scintillation counting in presence of 1 uM ATP. The method in brief:
(§1)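 Substrates: Poly(Glu,Tyr)4:1 for VEGFR2; Poly(Glu,Tyr) or Poly(Ala,Glu,Lys,Tyr) for INS-R; RBER-CHKtide or casein for PLK1. Incubated 30 °C, 80 min, stopped with 2% H3PO4. Singlicate; activity referenced to no-enzyme and no-inhibitor controls.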

Assay [2] addresses T2, Serine/threonine-protein kinase PLK1 (Homo sapiens, UniProt P53350). Put plainly: Inhibition of PLK1 assessed as [33Pi] incorporation by microplate scintillation counting in presence of 1 uM ATP.
The target of assay [3] is T3, Insulin receptor (Homo sapiens, UniProt P06213). Put plainly: Inhibition of INSR assessed as [33Pi] incorporation by microplate scintillation counting in presence of 1 uM ATP. Put shortly: as §1
T3 sequence (P06213 28-758 limits assumed): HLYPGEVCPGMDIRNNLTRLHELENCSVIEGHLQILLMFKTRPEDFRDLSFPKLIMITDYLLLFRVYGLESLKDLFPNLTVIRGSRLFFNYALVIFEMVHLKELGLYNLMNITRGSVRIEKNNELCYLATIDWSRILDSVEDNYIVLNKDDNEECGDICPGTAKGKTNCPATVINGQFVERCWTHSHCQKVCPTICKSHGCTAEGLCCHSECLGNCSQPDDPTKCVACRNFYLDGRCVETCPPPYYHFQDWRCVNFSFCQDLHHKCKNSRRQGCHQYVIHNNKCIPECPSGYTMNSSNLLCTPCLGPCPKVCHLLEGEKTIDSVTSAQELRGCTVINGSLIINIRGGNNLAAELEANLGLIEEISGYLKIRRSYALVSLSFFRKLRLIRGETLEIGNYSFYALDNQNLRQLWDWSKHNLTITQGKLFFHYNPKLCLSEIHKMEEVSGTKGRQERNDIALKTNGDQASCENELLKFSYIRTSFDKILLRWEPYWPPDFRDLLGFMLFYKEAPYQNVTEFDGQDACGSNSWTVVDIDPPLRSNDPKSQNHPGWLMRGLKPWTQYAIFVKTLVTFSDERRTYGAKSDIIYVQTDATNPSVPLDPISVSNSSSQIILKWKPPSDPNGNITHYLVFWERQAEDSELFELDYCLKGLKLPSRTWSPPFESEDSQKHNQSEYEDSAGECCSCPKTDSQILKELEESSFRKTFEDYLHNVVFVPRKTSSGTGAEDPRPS
T3 sequence (P06213 763-1382 limits assumed): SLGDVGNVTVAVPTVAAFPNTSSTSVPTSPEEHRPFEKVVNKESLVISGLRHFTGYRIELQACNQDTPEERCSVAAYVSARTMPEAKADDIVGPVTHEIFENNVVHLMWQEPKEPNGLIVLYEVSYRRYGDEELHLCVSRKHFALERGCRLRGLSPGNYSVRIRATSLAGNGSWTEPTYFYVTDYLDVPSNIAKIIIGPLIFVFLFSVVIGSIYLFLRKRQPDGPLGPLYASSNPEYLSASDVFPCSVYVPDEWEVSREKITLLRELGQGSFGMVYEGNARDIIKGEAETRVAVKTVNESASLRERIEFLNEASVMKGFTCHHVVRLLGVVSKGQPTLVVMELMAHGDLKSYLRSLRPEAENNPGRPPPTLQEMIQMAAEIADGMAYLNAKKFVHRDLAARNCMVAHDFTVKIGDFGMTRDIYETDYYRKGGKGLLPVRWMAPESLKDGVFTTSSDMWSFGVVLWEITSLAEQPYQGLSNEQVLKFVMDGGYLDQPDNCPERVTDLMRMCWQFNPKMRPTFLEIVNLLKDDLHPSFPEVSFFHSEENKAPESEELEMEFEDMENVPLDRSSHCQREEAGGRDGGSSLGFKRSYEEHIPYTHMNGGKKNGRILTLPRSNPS
Assay [4] has as its target T1, Vascular endothelial growth factor receptor 2. Put plainly: Inhibition of VEGFR2 in HUE cells assessed as inhibition of VEGF-induced autophosphorylation treated for 90 mins before VEGF challenge by ELISA. The format is cell-based.
Another assay deals with CAKI-1. Put plainly: Growth inhibition of human Caki1 cells after 48 hrs by sulforhodamine B assay. It counts as functional. The following applies: CAKI-1, 48 h. Put shortly:
(§2)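 NCI SRB assay with five drug concentrations, top concentration 100 μM, 48 h exposure at 37 °C in RPMI 1640/5% FBS. GI50 is the concentration giving [(Ti−Tz)/(C−Tz)]×100 = 50. Values are means of two independent runs on different dates, each run in duplicate.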
In general terms: The SRB assay estimates cell density from bound dye.

A further assay concerns UACC-257. In words: Growth inhibition of human UACC257 cells after 48 hrs by sulforhodamine B assay. The format is functional. The conditions noted are these: UACC-257, 48 h. The method in brief:
as §2

In another assay the test system is NCI60. In words: Antiproliferative activity against human NCI60 cells at 10 uM after 48 hrs by sulforhodamine B assay. It counts as functional, cell-based. The method in brief: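 NCI 60-cell-line prescreen with compound given once at 10 μM. Cells grown in RPMI 1640 with 5% FBS and 2 mM L-glutamine, plated 24 h before dosing, then exposed 48 h at 37 °C. Fixed with cold TCA, stained with SRB, absorbance read at 515 nm, and percent growth taken relative to time-zero and control wells.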

For another assay, the system named is IGROV-1. Put plainly: Growth inhibition of human IGROV1 cells after 48 hrs by sulforhodamine B assay. The conditions noted are these: IGROV-1, 48 h. The format is functional. The method in brief: as §2
The target of assay [5] is T1, Vascular endothelial growth factor receptor 2. The conditions noted are these: HUE, 10 uM.
The test system of a further assay is HUVEC. In words: Inhibition of angiogenesis in HUVEC assessed as inhibition of VEGF-induced sprout growth from cellular spheroids after 24 hrs. The format is functional, cell-based. The following applies: Homo sapiens. Put shortly: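 Spheroids of 500 primary HUVEC formed overnight in hanging drops, then embedded in collagen gel. Compound added with VEGF-A at 25 ng/mL final, incubated 37 °C for 24 h, then fixed in 4% paraformaldehyde. Cumulative sprout length measured by image analysis; the mean of 10 random spheroids counts as one data point. IC50 from curve fitting.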

In assay [6] the target is T1, Vascular endothelial growth factor receptor 2. In words: Inhibition of VEGFR2 assessed as [33Pi] incorporation at 10 uM by microplate scintillation counting in presence of 1 uM ATP. The method in brief: as §1
The target in assay [7] is T2, Serine/threonine-protein kinase PLK1. In words: Inhibition of PLK1 assessed as [33Pi] incorporation at 10 uM by microplate scintillation counting in presence of 1 uM ATP. The method in brief:
as §1

Assay [8] addresses T3, Insulin receptor. In words: Inhibition of INSR assessed as [33Pi] incorporation at 10 uM by microplate scintillation counting in presence of 1 uM ATP. Put shortly:
as §1

T2 sequence (P53350 whole entry): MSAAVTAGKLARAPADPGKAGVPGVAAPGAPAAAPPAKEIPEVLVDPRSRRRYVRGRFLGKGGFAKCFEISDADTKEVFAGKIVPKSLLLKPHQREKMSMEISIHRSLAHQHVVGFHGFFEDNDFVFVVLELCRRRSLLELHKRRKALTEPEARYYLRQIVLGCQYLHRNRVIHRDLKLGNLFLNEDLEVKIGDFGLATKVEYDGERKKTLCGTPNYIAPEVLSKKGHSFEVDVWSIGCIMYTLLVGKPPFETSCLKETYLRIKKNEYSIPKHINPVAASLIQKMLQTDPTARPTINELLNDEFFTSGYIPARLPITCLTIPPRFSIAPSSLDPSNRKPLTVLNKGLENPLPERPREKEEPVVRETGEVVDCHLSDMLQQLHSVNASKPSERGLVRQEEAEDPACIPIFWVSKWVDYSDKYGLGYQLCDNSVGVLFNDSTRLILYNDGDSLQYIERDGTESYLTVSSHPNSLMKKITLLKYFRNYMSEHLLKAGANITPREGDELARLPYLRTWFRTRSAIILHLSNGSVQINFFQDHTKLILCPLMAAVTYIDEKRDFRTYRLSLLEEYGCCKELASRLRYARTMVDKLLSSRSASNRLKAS
T1 sequence (P35968 whole entry): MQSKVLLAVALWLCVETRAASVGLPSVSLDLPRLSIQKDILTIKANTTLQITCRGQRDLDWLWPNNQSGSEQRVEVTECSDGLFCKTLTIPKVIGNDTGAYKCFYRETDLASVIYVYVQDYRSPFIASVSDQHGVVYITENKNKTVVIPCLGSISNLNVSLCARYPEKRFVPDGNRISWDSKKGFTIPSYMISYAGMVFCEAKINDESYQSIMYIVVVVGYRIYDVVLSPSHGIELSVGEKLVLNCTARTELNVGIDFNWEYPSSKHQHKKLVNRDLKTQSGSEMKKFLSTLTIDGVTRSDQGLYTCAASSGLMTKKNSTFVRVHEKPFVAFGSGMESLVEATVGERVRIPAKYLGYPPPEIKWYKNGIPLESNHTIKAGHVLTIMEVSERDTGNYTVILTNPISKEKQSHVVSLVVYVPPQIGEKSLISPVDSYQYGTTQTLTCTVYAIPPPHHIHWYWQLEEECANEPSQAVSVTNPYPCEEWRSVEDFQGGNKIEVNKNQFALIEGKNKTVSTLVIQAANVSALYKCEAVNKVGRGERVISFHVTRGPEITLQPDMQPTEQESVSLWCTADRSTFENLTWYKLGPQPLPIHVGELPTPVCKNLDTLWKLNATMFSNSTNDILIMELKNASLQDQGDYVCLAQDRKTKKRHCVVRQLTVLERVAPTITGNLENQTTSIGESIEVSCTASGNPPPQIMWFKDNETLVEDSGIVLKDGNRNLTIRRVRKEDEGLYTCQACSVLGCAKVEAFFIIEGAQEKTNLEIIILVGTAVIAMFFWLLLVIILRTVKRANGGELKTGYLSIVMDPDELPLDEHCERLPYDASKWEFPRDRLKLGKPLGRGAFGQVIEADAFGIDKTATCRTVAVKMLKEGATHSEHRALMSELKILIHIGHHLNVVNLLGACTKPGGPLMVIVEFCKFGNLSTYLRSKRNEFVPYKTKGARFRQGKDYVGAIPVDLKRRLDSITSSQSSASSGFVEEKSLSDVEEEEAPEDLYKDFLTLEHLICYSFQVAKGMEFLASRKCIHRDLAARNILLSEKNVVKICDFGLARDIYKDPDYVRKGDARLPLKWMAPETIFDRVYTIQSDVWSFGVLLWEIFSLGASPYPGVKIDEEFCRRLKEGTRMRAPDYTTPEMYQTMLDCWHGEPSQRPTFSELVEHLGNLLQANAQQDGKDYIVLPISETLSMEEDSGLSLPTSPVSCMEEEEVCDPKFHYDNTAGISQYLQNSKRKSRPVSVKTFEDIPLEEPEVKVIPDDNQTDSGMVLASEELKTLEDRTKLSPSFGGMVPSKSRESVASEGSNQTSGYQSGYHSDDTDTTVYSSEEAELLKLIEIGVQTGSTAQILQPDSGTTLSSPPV

Turning to `O=C1Cc2cnc(Nc3ccc(O)c(Cl)c3)nc2-c2ccccc2N1`, the IC50 was 35 nM in [1], 9300 nM in assay [2], 84000 nM on Insulin receptor [3] and 9600 nM in assay [4]. In addition, the GI50 in the assay with CAKI-1 is 4700 nM; in the assay on UACC-257, 39000 nM. The outcome in the assay on NCI60 was Active.
Consider `O=C1Cc2cnc(Nc3ccc(O)cc3)nc2-c2ccccc2N1`, for which the 50% inhibitory concentration (IC50) in [1] is 80 nM; in [2], more than 100000 nM; on Insulin receptor [3], more than 100000 nM. For the same compound, the GI50 is 3000 nM in the assay with IGROV-1, 2600 nM with CAKI-1 and more than 100000 nM in the assay on UACC-257. For the same compound, in the assay with NCI60, the outcome was Active.
For the compound `O=C1Cc2cnc(Nc3ccc(O)c(Cl)c3)nc2-c2cnccc2N1`, the IC50 in [1] is 87 nM; in assay [2], 1400 nM; at Insulin receptor [3], more than 100000 nM. For the same compound, in the assay with NCI60, the result was Active. Further, in assay [5], the inhibition result was “inactive”.
Take `CCOc1ccc(Nc2ncc3c(n2)-c2ccc(OC)cc2NC(=O)C3)cc1`: the IC50 in [1] was 52 nM; in [2] it was 7300 nM; on Insulin receptor [3], more than 100000 nM; in assay [4] it was 290 nM; with HUVEC, 1100 nM. The 50% growth inhibitory concentration (GI50) with IGROV-1 came out at 230 nM; in the assay with CAKI-1, 390 nM; with UACC-257 it was 55000 nM. In addition, in the assay on NCI60, the outcome was Active.
Consider `COc1ccc(Nc2ncc3c(n2)-c2ccccc2NC(=O)C3)cc1O`, for which the IC50 in assay [1] is 73 nM; in assay [2], 5700 nM; at Insulin receptor [3] it was 24000 nM; in [4] it was 2400 nM. Also, the 50% growth inhibitory concentration (GI50) was found to be 250 nM in the assay with IGROV-1, 150 nM in the assay with CAKI-1 and 19000 nM with UACC-257. In addition, the outcome in the assay with NCI60 was Active.
`COc1ccc2c(c1)NC(=O)Cc1cnc(Nc3ccc(O)c(Cl)c3)nc1-2`: the half-inhibitory concentration (IC50) in assay [1] was 11 nM; in assay [2], 360 nM; at Insulin receptor [3], more than 100000 nM; in assay [4], 430 nM; in the assay with HUVEC, 1200 nM. For the same compound, in the assay with NCI60, the result was Active.
As to `COc1ccc(Nc2ncc3c(n2)-c2ccccc2NC(=O)C3)cc1`, the IC50 in assay [1] came to 95 nM; in assay [2] it was 47000 nM; at Insulin receptor [3], 99000 nM. Besides, the GI50 in the assay with IGROV-1 was determined as 410 nM; with CAKI-1 it was 510 nM; in the assay on UACC-257, 61000 nM. The result in the assay with NCI60 was Active.
Consider `CCOc1ccc(Nc2ncc3c(n2)-c2cnccc2NC(=O)C3)cc1`, for which the IC50 in assay [1] was 99 nM; in assay [2], 1700 nM; at Insulin receptor [3], more than 100000 nM; in assay [4], 18600 nM. The GI50 is 400 nM in the assay with IGROV-1, 160 nM in the assay on CAKI-1 and more than 100000 nM in the assay on UACC-257. Further, the outcome with NCI60 was Active.
Regarding `O=C1Cc2cnc3ncnn3c2-c2ccccc2N1`, the inhibition (in [6]; in assay [7]; on Insulin receptor [8]) was less than 30% each time. In addition, in the assay with NCI60, the outcome was Active.
On to `CCOc1ccc(Nc2ncc3c(n2)-c2ccccc2NC(=O)C3)cc1`, for which the IC50 in [1] is 130 nM; in assay [2], more than 100000 nM; at Insulin receptor [3], more than 100000 nM. Moreover, the concentration for 50% growth inhibition (GI50) with IGROV-1 was 380 nM; with CAKI-1, 750 nM; in the assay on UACC-257, 27000 nM. Moreover, the outcome in the assay with NCI60 was Active.

Broadly, the IC50 is the midpoint of a concentration-inhibition curve. Broadly, the GI50 is the concentration at which growth is held to half of that of the control. As usually defined, the inhibition is the change of the read-out against control, counted positive when it falls.
